Activity calls are given as the source filed them. No cut-off for these calls is given here.
Legend:
[1] = Displacement of [125I]-Ang2 from AT2 receptor in porcine uterine myometrial membranes after 1.5 hrs by gamma scintillation gamma scintillation counting analysis; set-up: species or system Sus scrofa
Procedure, shortened: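 Pig uterine myometrial membranes (10 mg original tissue per tube) with 1 μM losartan to block AT1. Incubated 25 °C for 1.5 h, then filtered and counted by γ-counter. Nonspecific binding with 1 μM Ang II.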

NG108-15 [2] = experiment: Agonist activity at AT2 receptor in mouse/rat NG108-15 cells assessed as neurite growth at 10 nM after 3 days by phase contrast microscopic analysis; type: cell-based
Procedure, shortened: (§1)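 NG108-15 neuroblastoma x glioma cells, passages 18–25, in DMEM with 10% FBS and HAT at 37 °C, 7% CO2. Seeded at 3.6 × 10^4 cells per 35 mm dish. Dosed once daily for 3 days starting 24 h after plating; where used, 10 μM PD 123319 was added 30 min before compound. On day 4, phase-contrast micrographs were taken. Cells with a neurite longer than the cell body were scored as % of at least 400 cells. Three independent experiments in duplicate, two-way ANOVA.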

NG108-15 [3] = experiment: Agonist activity at AT2 receptor in mouse/rat NG108-15 cells assessed as neurite growth at 10 nM after 3 days in presence of PD123319 by phase contrast microscopic analysis; type: cell-based; procedure, shortened: as §1
NG108-15 [4] = experiment: Antagonist activity at AT2 receptor in mouse/rat NG108-15 cells assessed as inhibition of angiotensin-2 induced neurite growth at 10 nM after 3 days in presence of angiotensin-2 by phase contrast microscopic analysis; type: cell-based
Procedure, shortened: (§2)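 NG108-15 cells seeded at 3.6 × 10^4 per 35 mm dish. Compound given once daily for 3 days, starting 24 h after plating, 30 min before 100 nM Ang II. On day 4, phase-contrast micrographs were taken. Cells bearing a neurite longer than the cell body were counted as % of at least 400 cells. Three independent experiments in duplicate, two-way ANOVA.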

NG108-15 [5] = experiment: Antagonist activity at AT2 receptor in mouse/rat NG108-15 cells assessed as inhibition of angiotensin-2 induced neurite growth at 100 nM after 3 days in presence of angiotensin-2 by phase contrast microscopic analysis; type: cell-based; procedure, shortened: as §2

**Q.** For `CCCCOC(=O)NS(=O)(=O)c1ccc2c(c1-c1ccc(Cn3ccnc3)cc1)CCC2C(C)C` (single isomer, unassigned; (+)) [listing 1 of 2 here], which Ki [1] is on record?
**A.** Its Ki is 2.8 nM.

**Q.** Which Ki [1] does the source give for `CCCCOC(=O)NS(=O)(=O)c1cc2c(cc1-c1cccc(Cn3ccnc3)c1)CCC2C(C)C` (single isomer, unassigned; (+)) [listing 1 of 2 here] here?
**A.** The Ki was 3.2 nM.

**Q.** With `CCCCOC(=O)NS(=O)(=O)c1cc2c(cc1-c1ccc(Cn3ccnc3)cc1)CCC2C(C)C` (single isomer, unassigned; (+)) [listing 1 of 2 here] as the compound, how does the Ki [1] read?
**A.** Its Ki is 2.2 nM.

**Q.** Which Activity (NG108-15 [2]) does the source give for `CCCCOC(=O)NS(=O)(=O)c1cc2c(cc1-c1ccc(Cn3ccnc3)cc1)CCC2C(C)C` (single isomer, unassigned; (+)) [listing 2 of 2 here] here?
**A.** The Activity was “Active”.

**Q.** What about the Activity (NG108-15 [3]) of the same compound?
**A.** Its Activity is “inactive”.

**Q.** With `CCCCOC(=O)NS(=O)(=O)c1cc2c(cc1-c1cccc(Cn3ccnc3)c1)CCC2C(C)C` (single isomer, unassigned; (+)) [listing 2 of 2 here] as the compound, how does the inhibition (NG108-15 [4]) read?
**A.** The inhibition was “Active”.

**Q.** What about the inhibition (NG108-15 [5]) of the same compound?
**A.** Its inhibition is “Active”.

**Q.** With `CCCCOC(=O)NS(=O)(=O)c1ccc2c(c1-c1ccc(Cn3ccnc3)cc1)CCC2C(C)C` (single isomer, unassigned; (+)) [listing 2 of 2 here] as the compound, how does the inhibition (NG108-15 [4]) read?
**A.** The inhibition was “Active”.

**Q.** And the inhibition (NG108-15 [5])?
**A.** The inhibition was “Active”.

**Q.** With `CCCCOC(=O)NS(=O)(=O)c1ccc2c(c1-c1ccc(Cn3ccnc3)cc1)CCC2C(C)C` (single isomer, unassigned; (-)) [listing 1 of 2 here] as the compound, how does the Ki [1] read?
**A.** Its Ki is 127 nM.

**Q.** Which Ki [1] does the source give for `CCCCOC(=O)NS(=O)(=O)c1ccc2c(c1-c1cccc(Cn3ccnc3)c1)CCC2C(C)C` (single isomer, unassigned; (-)) [listing 1 of 2 here] here?
**A.** Its Ki is 223 nM.

**Q.** Which Ki [1] does the source give for `CCCCOC(=O)NS(=O)(=O)c1cc2c(cc1-c1cccc(Cn3ccnc3)c1)CCC2C(C)C` (single isomer, unassigned; (-)) [listing 1 of 2 here] here?
**A.** Its Ki is 7 nM.

**Q.** With `CCCCOC(=O)NS(=O)(=O)c1cc2c(cc1-c1ccc(Cn3ccnc3)cc1)CCC2C(C)C` (single isomer, unassigned; (-)) [listing 1 of 2 here] as the compound, how does the Ki [1] read?
**A.** Its Ki is 5.9 nM.

**Q.** For `CCCCOC(=O)NS(=O)(=O)c1cc2c(cc1-c1ccc(Cn3ccnc3)cc1)CCC2C(C)C` (single isomer, unassigned; (-)) [listing 2 of 2 here], which Activity (NG108-15 [2]) is on record?
**A.** Its Activity is “Active”.

**Q.** What about the Activity (NG108-15 [3]) of the same compound?
**A.** The Activity was “inactive”.

**Q.** Which results are given for `CCCCOC(=O)NS(=O)(=O)c1cc2c(cc1-c1cccc(Cn3ccnc3)c1)CCC2C(C)C` (single isomer, unassigned; (-)) [listing 2 of 2 here]?
**A.** Activity (NG108-15 [2]): Active; Activity (NG108-15 [3]): inactive

**Q.** Which Activity (NG108-15 [2]) does the source give for `CCCCOC(=O)NS(=O)(=O)c1ccc2c(c1-c1ccc(Cn3ccnc3)cc1)CCC2C(C)C` (single isomer, unassigned; (-)) [listing 2 of 2 here] here?
**A.** The Activity was “Active”.

**Q.** What about the Activity (NG108-15 [3]) of the same compound?
**A.** Its Activity is “inactive”.

**Q.** Which inhibition (NG108-15 [4]) does the source give for `CCCCOC(=O)NS(=O)(=O)c1ccc2c(c1-c1cccc(Cn3ccnc3)c1)CCC2C(C)C` (single isomer, unassigned; (-)) [listing 2 of 2 here] here?
**A.** The inhibition was “Active”.

**Q.** What about the inhibition (NG108-15 [5]) of the same compound?
**A.** Its inhibition is “Active”.

**Q.** For `CCCCOC(=O)NS(=O)(=O)c1ccc2c(c1-c1cccc(Cn3ccnc3)c1)CCC2C(C)C` (stereo in doubt; 8b) [listing 1 of 2 here], which Ki [1] is on record?
**A.** Its Ki is 53.5 nM.

**Q.** What does the source list for `CCCCOC(=O)NS(=O)(=O)c1ccc2c(c1-c1cccc(Cn3ccnc3)c1)CCC2C(C)C` (stereo in doubt; 8b) [listing 2 of 2 here]?
**A.** inhibition (NG108-15 [4]): Active; inhibition (NG108-15 [5]): Active

Reference: ChEMBL document CHEMBL4373685, “High affinity rigidified AT2 receptor ligands with indane scaffolds” (Medchemcomm, 2019)
